Source: article PMC9926453 (Medicinal Chemistry Research, 2023)

How the values were obtained:
Assay type in all cases: cell-based
[1] = system: MCF-7 breast cancer cells; test: MTT antiproliferative assay, MCF-7; details: Homo sapiens, MCF7, 24 h, read-out: Antiproliferative activity (IC50) MCF-7
Procedure, shortened: (§1)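 Cells seeded at 2×10^3 per well and left 24 h to adhere, then exposed to test compound (0–100 µM, final) for 24 h at 37 °C. MTT added for 4 h, a second MTT addition followed by overnight incubation, and absorbance read at 540 nm. Growth compared with untreated cells; IC50 derived from dose-response curves.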

[2] = system: MDA-MB-231 breast cancer cells; test: MTT antiproliferative assay, MDA-MB-231; details: Homo sapiens, MDA-MB-231, 24 h, read-out: Antiproliferative activity (IC50) MDA-MB-231
Procedure, shortened: (§2)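 Cells were seeded at 2×10^3 per well and left to adhere for 24 h. Test compound was then added at 0–100 µM final, and cells were incubated for 24 h at 37 °C. MTT was added for 4 h, […]. Absorbance was read at 540 nm and growth compared with untreated cells. IC50 was taken from a dose-response curve.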

[3] = system: MDA-MB-231/ADR breast cancer cells; test: MTT antiproliferative assay, MDA-MB-231/ADR; details: Homo sapiens, MDA-MB-231, 24 h, read-out: Antiproliferative activity (IC50) MDA-MB-231/ADR
Procedure, shortened: as §2

[4] = MTT cytotoxicity towards normal breast cells; details: human, MCF-10A normal breast cells
[5] = system: normal MCF-10A breast cells; test: MTT cytotoxicity towards normal breast cells; details: SI: IC50(MCF-10A)/IC50(MCF-7) or IC50(MCF-10A)/IC50(MDA-MB-231)
[6] = system: MCF-7, MDA-MB-231, MCF-7/ADR and MDA-MB-231/ADR breast cancer cell lines; test: MTT antiproliferative assay, the four breast cancer cell lines taken together; details: Homo sapiens, read-out: IC50 range over the four breast cancer cell lines
Procedure, shortened: as §1

Row | Compound | IC50 [1] | IC50 [2] | IC50 [3] | IC50 at 24 h [4] | Selectivity index (SI) [5] | IC50 [6]
1 | COc1cccc2c1C(=O)c1c(O)c3c(c(O)c1C2=O)C[C@@](O)(C(=O)CO)C[C@@H]3O[C@H]1C[C@H](N)[C@H](O)[C@H](C)O1 [ADR, Adriamycin, reference compound] | 18.9 µM | 3.38 µM | > 100 µM | 68.8 µM | 3.64 | 
2 | C[C@@H]1CC[C@H]2[C@@H](C)C(=O)O[C@@H]3O[C@@]4(C)CC[C@@H]1[C@]32OO4 [ART, Artemisinin, reference compound] | > 100 µM | > 100 µM | > 100 µM | > 100 µM |  | > 100 µM
3 | C[C@H]1[C@@H](O)O[C@@H]2O[C@@]3(C)CC[C@H]4[C@H](C)CC[C@@H]1[C@@]24OO3 [DHA, Dihydroartemisinin, reference compound] | 28.3 µM | 48.8 µM | 82.8 µM | > 100 µM | >3.53 | 14.8 to 82.8 µM
4 | C[C@@H]1CC[C@H]2[C@@H](C)C(OC(=O)CCCN3C(=O)C(=O)c4ccccc43)O[C@@H]3O[C@@]4(C)CC[C@@H]1[C@]32OO4 (stereo partly drawn) [Hybrid 4a, (3R,5aS,6R,8aS,9R,12R,12aR)-3,6,9-trimethyldecahydro-12H-3,12-epoxy[1,2]dioxepino[4,3-i]isochromen-10-yl 4-(2,3-dioxoindolin-1-yl)butanoate] | 13.6 µM | 14.9 µM | 49.6 µM | > 100 µM | >7.33 | 
5 | C[C@@H]1CC[C@H]2[C@@H](C)C(OC(=O)CCCN3C(=O)C(=O)c4cc(F)ccc43)O[C@@H]3O[C@@]4(C)CC[C@@H]1[C@]32OO4 (stereo partly drawn) [Hybrid 4b, (3R,5aS,6R,8aS,9R,12R,12aR)-3,6,9-trimethyldecahydro-12H-3,12-epoxy[1,2]dioxepino[4,3-i]isochromen-10-yl 4-(5-fluoro-2,3-dioxoindolin-1-yl)butanoate] | 13.1 µM | 50 µM | > 100 µM | > 100 µM | >7.62 | 
6 | Cc1ccc2c(c1)C(=O)C(=O)N2CCCC(=O)OC1O[C@@H]2O[C@@]3(C)CC[C@H]4[C@H](C)CC[C@@H]([C@H]1C)[C@@]24OO3 (stereo partly drawn) [Hybrid 4c, (3R,5aS,6R,8aS,9R,12R,12aR)-3,6,9-trimethyldecahydro-12H-3,12-epoxy[1,2]dioxepino[4,3-i]isochromen-10-yl 4-(5-methyl-2,3-dioxoindolin-1-yl)butanoate] | > 100 µM | 32.9 µM | > 100 µM |  |  | 
7 | COc1ccc2c(c1)C(=O)C(=O)N2CCCC(=O)OC1O[C@@H]2O[C@@]3(C)CC[C@H]4[C@H](C)CC[C@@H]([C@H]1C)[C@@]24OO3 (stereo partly drawn) [Hybrid 4d, (3R,5aS,6R,8aS,9R,12R,12aR)-3,6,9-trimethyldecahydro-12H-3,12-epoxy[1,2]dioxepino[4,3-i]isochromen-10-yl 4-(5-methoxy-2,3-dioxoindolin-1-yl)butanoate] | 18.1 µM | 15.1 µM | 20.1 µM | > 100 µM | >5.52 | 
8 | CON=C1C(=O)N(CCCC(=O)OC2O[C@@H]3O[C@@]4(C)CC[C@H]5[C@H](C)CC[C@@H]([C@H]2C)[C@@]35OO4)c2ccccc21 (stereo partly drawn) [Hybrid 5a, (3R,5aS,6R,8aS,9R,12R,12aR)-3,6,9-trimethyldecahydro-12H-3,12-epoxy[1,2]dioxepino[4,3-i]isochromen-10-yl 4-(3-(methoxyimino)-2-oxoindolin-1-yl)butanoate] | 19.1 µM | > 100 µM | 52.2 µM | > 100 µM | >5.23 | 
9 | CCON=C1C(=O)N(CCCC(=O)OC2O[C@@H]3O[C@@]4(C)CC[C@H]5[C@H](C)CC[C@@H]([C@H]2C)[C@@]35OO4)c2ccccc21 (stereo partly drawn) [Hybrid 5b, (3R,5aS,6R,8aS,9R,12R,12aR)-3,6,9-trimethyldecahydro-12H-3,12-epoxy[1,2]dioxepino[4,3-i]isochromen-10-yl 4-(3-(ethoxyimino)-2-oxoindolin-1-yl)butanoate] | 1.27 µM | 15.1 µM | 26.8 µM | > 100 µM | >78.74 | 
10 | C[C@@H]1CC[C@H]2[C@@H](C)C(OC(=O)CCCN3C(=O)C(=NOCc4ccccc4)c4ccccc43)O[C@@H]3O[C@@]4(C)CC[C@@H]1[C@]32OO4 (stereo partly drawn) [Hybrid 5c, (3R,5aS,6R,8aS,9R,12R,12aR)-3,6,9-trimethyldecahydro-12H-3,12-epoxy[1,2]dioxepino[4,3-i]isochromen-10-yl 4-(3-((benzyloxy)imino)-2-oxoindolin-1-yl)butanoate] | > 100 µM | 2.39 µM | 3.95 µM | > 100 µM |  | 
11 | CON=C1C(=O)N(CCCC(=O)OC2O[C@@H]3O[C@@]4(C)CC[C@H]5[C@H](C)CC[C@@H]([C@H]2C)[C@@]35OO4)c2ccc(F)cc21 (stereo partly drawn) [Hybrid 5d, (3R,5aS,6R,8aS,9R,12R,12aR)-3,6,9-trimethyldecahydro-12H-3,12-epoxy[1,2]dioxepino[4,3-i]isochromen-10-yl 4-(3-(methoxyimino)-5-fluoro-2-oxoindolin-1-yl)butanoate] | 6.07 µM | > 100 µM | > 100 µM | > 100 µM |  | 
12 | CCON=C1C(=O)N(CCCC(=O)OC2O[C@@H]3O[C@@]4(C)CC[C@H]5[C@H](C)CC[C@@H]([C@H]2C)[C@@]35OO4)c2ccc(F)cc21 (stereo partly drawn) [Hybrid 5e, (3R,5aS,6R,8aS,9R,12R,12aR)-3,6,9-trimethyldecahydro-12H-3,12-epoxy[1,2]dioxepino[4,3-i]isochromen-10-yl 4-(3-(ethoxyimino)-5-fluoro-2-oxoindolin-1-yl)butanoate] | 15.9 µM | 8.12 µM | > 100 µM | > 100 µM | >6.29 | 
13 | C[C@@H]1CC[C@H]2[C@@H](C)C(OC(=O)CCCN3C(=O)C(=NOCc4ccccc4)c4cc(F)ccc43)O[C@@H]3O[C@@]4(C)CC[C@@H]1[C@]32OO4 (stereo partly drawn) [Hybrid 5f, (3R,5aS,6R,8aS,9R,12R,12aR)-3,6,9-trimethyldecahydro-12H-3,12-epoxy[1,2]dioxepino[4,3-i]isochromen-10-yl 4-(3-((benzyloxy)imino)-5-fluoro-2-oxoindolin-1-yl)butanoate] | 18.3 µM | > 100 µM | > 100 µM | > 100 µM | >5.46 | 
14 | CCON=C1C(=O)N(CCCC(=O)OC2O[C@@H]3O[C@@]4(C)CC[C@H]5[C@H](C)CC[C@@H]([C@H]2C)[C@@]35OO4)c2ccc(C)cc21 (stereo partly drawn) [Hybrid 5g, (3R,5aS,6R,8aS,9R,12R,12aR)-3,6,9-trimethyldecahydro-12H-3,12-epoxy[1,2]dioxepino[4,3-i]isochromen-10-yl 4-(3-(ethoxyimino)-5-methyl-2-oxoindolin-1-yl)butanoate] | > 100 µM | > 100 µM | > 100 µM |  |  | 
15 | Cc1ccc2c(c1)C(=NOCc1ccccc1)C(=O)N2CCCC(=O)OC1O[C@@H]2O[C@@]3(C)CC[C@H]4[C@H](C)CC[C@@H]([C@H]1C)[C@@]24OO3 (stereo partly drawn) [Hybrid 5h, (3R,5aS,6R,8aS,9R,12R,12aR)-3,6,9-trimethyldecahydro-12H-3,12-epoxy[1,2]dioxepino[4,3-i]isochromen-10-yl 4-(3-((benzyloxy)imino)-5-methyl-2-oxoindolin-1-yl)butanoate] | > 100 µM | > 100 µM | > 100 µM |  |  | 
16 | CON=C1C(=O)N(CCCC(=O)OC2O[C@@H]3O[C@@]4(C)CC[C@H]5[C@H](C)CC[C@@H]([C@H]2C)[C@@]35OO4)c2ccc(OC)cc21 (stereo partly drawn) [Hybrid 5i, (3R,5aS,6R,8aS,9R,12R,12aR)-3,6,9-trimethyldecahydro-12H-3,12-epoxy[1,2]dioxepino[4,3-i]isochromen-10-yl 4-(5-methoxy-3-(methoxyimino)-2-oxoindolin-1-yl)butanoate] | > 100 µM | > 100 µM | > 100 µM |  |  | 
17 | CCON=C1C(=O)N(CCCC(=O)OC2O[C@@H]3O[C@@]4(C)CC[C@H]5[C@H](C)CC[C@@H]([C@H]2C)[C@@]35OO4)c2ccc(OC)cc21 (stereo partly drawn) [Hybrid 5j, (3R,5aS,6R,8aS,9R,12R,12aR)-3,6,9-trimethyldecahydro-12H-3,12-epoxy[1,2]dioxepino[4,3-i]isochromen-10-yl 4-(3-(ethoxyimino)-5-methoxy-2-oxoindolin-1-yl)butanoate] | > 100 µM | > 100 µM | > 100 µM |  |  | 
18 | COc1ccc2c(c1)C(=NOCc1ccccc1)C(=O)N2CCCC(=O)OC1O[C@@H]2O[C@@]3(C)CC[C@H]4[C@H](C)CC[C@@H]([C@H]1C)[C@@]24OO3 (stereo partly drawn) [Hybrid 5k, (3R,5aS,6R,8aS,9R,12R,12aR)-3,6,9-trimethyldecahydro-12H-3,12-epoxy[1,2]dioxepino[4,3-i]isochromen-10-yl 4-(3-((benzyloxy)imino)-5-methoxy-2-oxoindolin-1-yl)butanoate] | > 100 µM | > 100 µM | > 100 µM |  |  | 
